Bioassay records from PubChem.
PAFAH1B2 inh: PAFAH1B2 enzyme inhibitors, primary screen, biochemical, fluorescence polarization, human. Platelet-activating factor acetylhydrolase IB subunit alpha2 (Homo sapiens), P68402. recombinant PAFAH1B2, FP-rhodamine activity probe. inhibition, % at 3.39 µM. hit rate 1.2% among 340,000. AID 492953, 2010;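 active means inhibition above the mean of all tested compounds plus 3 SD, cut at about 24% in these data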
PAFAH2 inh: PAFAH2 enzyme inhibitors, primary screen, biochemical, fluorescence polarization, human; Platelet-activating factor acetylhydrolase 2, cytoplasmic (Homo sapiens), Q99487; recombinant PAFAH2, FP-rhodamine activity probe; inhibition, % at 3.39 µM; hit rate 0.99% among 340,000; AID 492956, 2010;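 active means inhibition above the mean over all tested compounds plus 3 SD, cut at about 30% in these data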;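 further: inhibitors block probe labeling of enzyme so polarization drops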
pPAFAH inh: pPAFAH enzyme inhibitors, primary screen, biochemical, fluorescence polarization, human | inhibition, % at 3.39 µM | AID 463082, 2010 | recombinant pPAFAH, FP-rhodamine probe fluorescence polarization | hit rate 1.5% among 330,000 | Platelet-activating factor acetylhydrolase (Homo sapiens), Q13093;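 active means inhibition above the mean inhibition across the screen plus 3 SD, cut at about 25% in these data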;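 further: inhibitors block binding of the rhodamine activity-based probe so polarization drops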
GRIN3A LBD mod: binders of NR3A ligand-binding domain, primary screen, biophysical, differential scanning fluorimetry, uHTS | NR3A LBD differential scanning fluorimetry, Tm shift; 0% = protein alone, 100% = glycine-bound protein | Glutamate receptor ionotropic, NMDA 3A (GRIN3A) ligand-binding domain | hit rate 2.5% among 340,000 | Tm shift relative to glycine control, % at 25 µM | AID 1259313, 2017;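 active means melting temperature shift of at least 10% of the positive control shift, at one fixed dose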
UCH37 inh: inhibitors of human UCH37 deubiquitinase, primary screen, biochemical, Ub-AMC cleavage, fluorescence | Ubiquitin carboxyl-terminal hydrolase isozyme L5 (Homo sapiens), Q9Y5K5 | purified proteasome/UCH37 | inhibition, % (test concentration not listed) | hit rate 0.33% among 330,000 | AID 588478, 2011;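 active means mean inhibition over replicate wells above about 20%, limit read from the data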
Target sequence (Q9Y5K5 whole entry, looked up): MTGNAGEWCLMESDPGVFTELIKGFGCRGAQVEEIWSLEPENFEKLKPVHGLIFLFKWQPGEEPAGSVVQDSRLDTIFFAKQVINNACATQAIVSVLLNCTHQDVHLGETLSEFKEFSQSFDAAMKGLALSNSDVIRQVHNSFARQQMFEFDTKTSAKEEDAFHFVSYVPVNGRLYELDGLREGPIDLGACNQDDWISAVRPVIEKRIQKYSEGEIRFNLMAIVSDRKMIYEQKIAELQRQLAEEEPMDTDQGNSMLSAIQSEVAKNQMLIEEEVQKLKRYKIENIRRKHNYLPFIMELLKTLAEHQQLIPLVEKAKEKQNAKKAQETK
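System: Proteasome-associated human UCH37 deubiquitinase; Input: 0.15 nM proteasome in added enzyme buffer; Also added: Ub-AMC substrate from 1 µM stock; Incubation: 30 min compound-proteasome preincubation then 25 min substrate reaction, room temperature; Detection: fluorescence, ex 355 nm, em 460 nm; Read-out: % inhibition of Ub-AMC cleavage fluorescence; Benchmarks: no-proteasome and no-compound wells.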
PAFAH1B3 FP inh: PAFAH1B3 enzyme inhibitors, primary screen, biochemical, fluorescence polarization, human | Platelet-activating factor acetylhydrolase IB subunit alpha1 (Homo sapiens), Q15102 | recombinant PAFAH1B3, FP-rhodamine probe | inhibition, % at 3.39 µM | hit rate 0.28% among 340,000;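 active means inhibition above the screen-wide average of all tested compounds plus 3 SD, cut at about 25% in these data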
Target sequence (Q15102 whole entry, looked up): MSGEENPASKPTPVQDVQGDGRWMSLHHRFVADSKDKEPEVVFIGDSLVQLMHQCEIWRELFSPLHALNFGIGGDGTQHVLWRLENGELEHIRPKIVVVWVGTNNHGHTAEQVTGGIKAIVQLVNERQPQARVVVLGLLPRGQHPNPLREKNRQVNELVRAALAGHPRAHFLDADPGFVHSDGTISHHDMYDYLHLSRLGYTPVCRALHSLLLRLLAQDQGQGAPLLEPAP
Large screens that a line does not name were inactive. Sampled rows, rich in hits. Any-hit rate of the full collection: about 4.8%.

COc1ccc(C=NNc2nc3ccccc3s2)cc1O	none (no result: PAFAH1B2 inh, PAFAH2 inh, pPAFAH inh, GRIN3A LBD mod, PAFAH1B3 FP inh)
Cc1ccc(C=NNC(=O)c2nnn(-c3nonc3N)c2-c2ccc3c(c2)OCO3)s1	none (no result: PAFAH1B2 inh, PAFAH2 inh, pPAFAH inh, GRIN3A LBD mod, PAFAH1B3 FP inh)
CSc1nc2ccc3nc(NC(=O)c4cccs4)sc3c2s1	GRIN3A LBD mod 28
NC(=O)CC(NC(=O)Cc1ccc(Br)cc1)c1ccc(N2CCCCCCC2)c([N+](=O)[O-])c1 (stereo not given)	none
Cc1ccc(S(=O)(=O)Nc2ccc(Cl)cc2C(=O)c2ccccc2)cc1	PAFAH1B2 inh 27
O=C(N/N=C/c1cccc(O)c1)c1cc(-c2ccc3c(c2)OCO3)n[nH]1	GRIN3A LBD mod 32 (no result: UCH37 inh)
O=C1CSC(=S)N1N=C/C=C/c1ccccc1	none (no result: PAFAH1B2 inh, PAFAH2 inh, pPAFAH inh, GRIN3A LBD mod, PAFAH1B3 FP inh)
Cc1cc(NC(=O)c2ccc(NC(=O)c3cccs3)cc2)no1	GRIN3A LBD mod 14
CCOc1cccc(C=NNC(=O)CC2C(=O)NN=C2C)c1O (stereo not given)	none (no result: PAFAH1B2 inh, PAFAH2 inh, pPAFAH inh, GRIN3A LBD mod, PAFAH1B3 FP inh)
Cc1cc(S(=O)(=O)Nc2ccc(C(=O)NCc3ccncc3)cc2)ccc1F	none
CCOc1cccc(C=NN2CCN(c3ccc(Cl)cc3)CC2)c1O	none (no result: PAFAH1B2 inh, PAFAH2 inh, pPAFAH inh, GRIN3A LBD mod, PAFAH1B3 FP inh)
CCOC(=O)c1sc(Nc2ccc(Br)cc2)nc1C	GRIN3A LBD mod 14
O=C(Nc1ccc2c(c1)C(=O)NC2=O)c1ccc(Cl)s1	none
O=C(COC(=O)CC1CC2CCC1C2)NC(=O)NCc1ccco1 (stereo not given)	PAFAH1B2 inh 25.0
Cc1ccc(NC(=O)c2ccc3c(c2)OCCO3)cc1	none
COc1cc2oc3cc(C)oc(=O)c3c2cc1OC	GRIN3A LBD mod 16
O=C(CN1CC(c2ccccc2)CC1=O)NN=Cc1cc(Br)ccc1O (stereo not given)	none (no result: PAFAH1B2 inh, PAFAH2 inh, pPAFAH inh, GRIN3A LBD mod, PAFAH1B3 FP inh)
N#CCON=CC(=O)Nc1ccc(F)cc1F	none (no result: PAFAH1B2 inh, PAFAH2 inh, pPAFAH inh, GRIN3A LBD mod, PAFAH1B3 FP inh)
CC(C)=CCc1c(O)c(CC=C(C)C)c2c(c1O)C(=O)CC(c1ccc(O)cc1)O2 (stereo not given)	GRIN3A LBD mod 15.1
O=c1[nH]c(C2CCN(S(=O)(=O)c3ccc(S(=O)(=O)NC4CC4)cc3)CC2)nc2c1nnn2Cc1ccc(F)cc1	GRIN3A LBD mod 10.5
Cc1ccc(C(=O)N2CCCC(CCC(=O)N3CCN(c4ccccn4)CC3)C2)s1 (stereo not given)	pPAFAH inh 30.2
O=C1C2C3C=CC(CC3)C2C(=O)N1N=Cc1c(O)ccc2ccccc12 (stereo not given)	none (no result: PAFAH1B2 inh, PAFAH2 inh, pPAFAH inh, GRIN3A LBD mod, PAFAH1B3 FP inh)
O=C(C1CCCN(Cc2cccs2)C1)N1CCCCCC1 (stereo not given)	GRIN3A LBD mod 11
NC(=O)Cn1cc(C=NNC(=O)c2ccc(Cn3cc(Cl)cn3)o2)c(-c2ccccc2)n1	none (no result: PAFAH1B2 inh, PAFAH2 inh, pPAFAH inh, GRIN3A LBD mod, PAFAH1B3 FP inh)
O=C(COC(=O)CCSc1ccccc1)Nc1cc(F)ccc1F	PAFAH1B2 inh 32
Cc1nc(CNS(=O)(=O)c2cccc(F)c2)cs1	none
COc1ccc(C(=O)Nc2ccc(NC(=O)c3cccc(OC)c3)cn2)cc1	GRIN3A LBD mod 38
O=[N+]([O-])c1ccc2c(c1)C(N1CCOCC1)/C(=C/COc1ccc(Cl)cc1Cl)O2 (stereo not given)	PAFAH1B2 inh 24
Cn1c(SCC(=O)c2ccc(-c3ccccc3)cc2)nnc1-c1ccco1	pPAFAH inh 30.0
O=C(COC(=O)c1ccc(Cl)nc1)Nc1ccc(S(=O)(=O)N2CCCC2)cc1	none
Nc1ccc(C(=O)OCCc2ccccc2)cc1	none
O=C(Nc1ccc2c(c1)oc1ccccc12)c1ccc(Br)o1	GRIN3A LBD mod 28.8
Nc1c(C(=O)NCC2CCCO2)sc2nc3c(c(-c4ccco4)c12)CC/C3=C\c1ccco1 (stereo not given)	PAFAH1B2 inh 24, PAFAH2 inh 54, PAFAH1B3 FP inh 39 (no result: pPAFAH inh)
N#C/C(=C\c1ccc(N2CCOCC2)c([N+](=O)[O-])c1)c1nc2ccccc2[nH]1	none
